# Assay results as given in ChEMBL document CHEMBL1155806, “Inorganic polyhedral metallacarborane inhibitors of HIV protease: a new approach to overcoming antiviral resistance” (J Med Chem, 2008).
# Tests used:
# [1] = molecular target: Human immunodeficiency virus type 1 protease (Human immunodeficiency virus 1, UniProt Q72874, A71V/I84V/M46I/V82T); assay: Inhibition of HIV1 recombinant protease M46I/A71V/V82T/I84V mutant expressed in Escherichia coli by spectrophotometric assay
# How it was run: (§1)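 Recombinant PR refolded from inclusion bodies and purified. 8-10 pmol enzyme in 1 mL 0.1 M sodium acetate pH 4.7, 0.3 M NaCl, 4 mM EDTA. Ki obtained by fitting the Williams–Morrison competitive inhibition equation.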
# [2] = Ratio of Ki for HIV1 recombinant protease L10I/L24I/L33F/M46L/[…]/L63P/A71V/V82A/I84V mutant to Ki for wild-type HIV1 BH10 protease expressed in Escherichia coli; set-up: species or system Human immunodeficiency virus 1
# [3] = Ratio of Ki for HIV1 recombinant protease D30N/N88D mutant to Ki for wild-type HIV1 BH10 protease; set-up: species or system Human immunodeficiency virus 1
# [4] = molecular target: Human immunodeficiency virus type 1 protease (Human immunodeficiency virus 1, UniProt Q72874, D30N/N88D); assay: Inhibition of HIV1 recombinant protease D30N/N88D mutant expressed in Escherichia coli by spectrophotometric assay; how it was run: as §1
# [5] = Ratio of Ki for HIV1 recombinant protease A71V/V82T/I84V mutant to Ki for wild-type HIV1 BH10 protease; set-up: species or system Human immunodeficiency virus 1
# [6] = molecular target: Human immunodeficiency virus type 1 protease (Human immunodeficiency virus 1, UniProt Q72874, A71V/E35D/F53L/H69K/I54V/I84V/I93L/K20R/L10F/L19I/L33F/L63P/L89M/L90M/M36I/R41K/T74P); assay: Inhibition of HIV1 recombinant protease L10F/L19I/K20R/L33F/E35D/M36I/R41K/F53L/I54V/L63P/H69K/A71V/T74P/I84V/L89M/L90M/I93L mutant expressed in Escherichia coli by spectrophotometric assay; how it was run: as §1
# [7] = Ratio of Ki for HIV1 recombinant protease L10F/L19I/K20R/L33F/E35D/M36I/R41K/F53L/I54V/L63P/H69K/A71V/T74P/I84V/L89M/L90M/I93L mutant to Ki for wild-type HIV1 BH10 protease; set-up: species or system Human immunodeficiency virus 1
# [8] = Ratio of Ki for HIV1 recombinant protease M46I/A71V/V82T/I84V mutant to Ki for wild-type HIV1 BH10 protease; set-up: species or system Human immunodeficiency virus 1
# [9] = molecular target: Human immunodeficiency virus type 1 protease (Human immunodeficiency virus 1, UniProt Q72874, I47A/V32I); assay: Inhibition of HIV1 recombinant protease V32I/I47A mutant expressed in Escherichia coli by spectrophotometric assay; how it was run: as §1
# [10] = Ratio of Ki for HIV1 recombinant protease L10I/I15V/E35D/N37S/R41K/I62V/L63P/A71V/G73S/L90M mutant to Ki for wild-type HIV1 BH10 protease; set-up: species or system Human immunodeficiency virus 1
# [11] = molecular target: Human immunodeficiency virus type 1 protease (Human immunodeficiency virus 1, UniProt Q72874, A71V/E35D/G73S/I15V/I62V/L10I/L63P/L90M/N37S/R41K); assay: Inhibition of HIV1 recombinant protease L10I/I15V/E35D/N37S/R41K/I62V/L63P/A71V/G73S/L90M mutant expressed in Escherichia coli by spectrophotometric assay
# [12] = molecular target: Human immunodeficiency virus type 1 protease (Human immunodeficiency virus 1, UniProt Q72874, A71V/I54V/I84V/L10I/L24I/L33F/L63P/M46L/V82A); assay: Inhibition of HIV1 recombinant protease L10I/L24I/L33F/M46L/I54V/L63P/A71V/V82A/I84V mutant expressed in Escherichia coli by spectrophotometric assay; how it was run: as §1
# [13] = Ratio of Ki for HIV1 recombinant protease V32I/I47A mutant to Ki for wild-type HIV1 BH10 protease; set-up: species or system Human immunodeficiency virus 1
# [14] = molecular target: Protease (Human immunodeficiency virus 1, UniProt Q9YQ12); assay: Inhibition of wild-type HIV1 BH10 protease expressed in Escherichia coli by spectrophotometric assay; how it was run: as §1
# [15] = molecular target: Human immunodeficiency virus type 1 protease (Human immunodeficiency virus 1, UniProt Q72874, A71V/I84V/V82T); assay: Inhibition of HIV1 recombinant protease A71V/V82T/I84V mutant expressed in Escherichia coli by spectrophotometric assay; how it was run: as §1
Structure (SMILES),Ki [1],Ki ratio [2],Ki ratio [3],Ki [4],Ki ratio [5],Ki [6],Ki ratio [7],Ki ratio [8],Ki [9],Ki ratio [10],Ki [11],Ki [12],Ki ratio [13],Ki [14],Ki [15]
COC(=O)N[C@H](C(=O)N[C@@H](Cc1ccccc1)[C@@H](O)CN(Cc1ccc(-c2ccccn2)cc1)NC(=O)[C@@H](NC(=O)OC)C(C)(C)C)C(C)(C)C [ATAZANAVIR],0.76 nM,50,2.3,0.055 nM,9.4,0.054 nM,2.3,32,0.17 nM,3.2,0.076 nM,1.2 nM,7.1,0.024 nM,0.23 nM
Cc1c(O)cccc1C(=O)N[C@@H](CSc1ccccc1)[C@H](O)CN1C[C@H]2CCCC[C@H]2C[C@H]1C(=O)NC(C)(C)C,–,–,–,–,–,–,–,–,–,–,–,–,–,0.07 nM,–
CC(C)CN(C[C@@H](O)[C@H](Cc1ccccc1)NC(=O)O[C@H]1CCOC1)S(=O)(=O)c1ccc(N)cc1,–,–,–,–,–,–,–,–,–,–,–,4.1 nM,–,[…],–
